This is an account of results in ChEMBL document CHEMBL4732162, “Design, synthesis and evaluation of novel ErbB/HDAC multitargeted inhibitors with selectivity in EGFR mutant cell lines” (Eur J Med Chem, 2021).

SMILES strings stand for the structures. Calls of active or inactive are those of the source. No cut-off for these calls is given here.

Experiment [1] concerns NCI-H1975. Kind of experiment: Antiproliferative activity against human NCI-H1975 cells incubated for 72 hrs by MTT assay. In kind it is functional, cell-based. Conditions: NCI-H1975, 72 h. On the technique in general: Tetrazolium dyes change colour on reduction, which living cells bring about.
Experiment [2] addresses T1, Epidermal growth factor receptor (Homo sapiens, UniProt P00533). Kind of experiment: Inhibition of EGFR (unknown origin) by mobility shift assay.
In experiment [3] the target is Epidermal growth factor receptor (Homo sapiens, UniProt P00533, L858R). Put plainly: Inhibition of EGFR L858R (unknown origin) by mobility shift assay.
The nature of a further experiment: cells. Conditions: BaF3, 72 h. It is filed as cell-based.
For experiment [4], the system named is NCI-H1975. Put plainly: Cytotoxicity against human NCI-H1975 cells assessed as inhibition of colony formation incubated for 7 days by crystal violet based colony formation assay. In kind it is functional, cell-based. The conditions noted are these: dose 0.5-5 µM, time 7.0 day. The procedure, abridged: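 NCI-H1975 cells, 1 × 10⁴/well, were seeded in 6-well plates and cultured 12 h. They were then treated with compound for 7 days. Colonies were fixed in 10% buffered formalin for 1 h and stained with crystal violet for 1 h.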

In experiment [5] the test system is NCI-H1975. Kind of experiment: Induction of apoptosis in human NCI-H1975 cells assessed as late apoptotic cells at 0.5 uM incubated for 48 hrs by propidium iodide and annexin-V FITC staining based flow cytometry (Rvb =4.20 %). It is filed as functional.
Experiment [6] concerns NCI-H1975. Kind of experiment: Induction of apoptosis in human NCI-H1975 cells assessed as late apoptotic cells at 2.5 uM incubated for 48 hrs by propidium iodide and annexin-V FITC staining based flow cytometry (Rvb =4.20 %). In kind it is functional. (A flow cytometer gives signals particle by particle.)
For experiment [7], the system named is NCI-H1975. Put plainly: Induction of apoptosis in human NCI-H1975 cells assessed as viable cells at 2.5 uM incubated for 48 hrs by propidium iodide and annexin-V FITC staining based flow cytometry (Rvb =88.95% ). In kind it is functional. Conditions: read-out: Activity.
Experiment [8] deals with NCI-H1975. Put plainly: Induction of apoptosis in human NCI-H1975 cells assessed as early apoptotic cells at 5 uM incubated for 48 hrs by propidium iodide and annexin-V FITC staining based flow cytometry (reference value: 6.67 %). It is filed as functional.
Experiment [9] deals with NCI-H1975. Put plainly: Induction of apoptosis in human NCI-H1975 cells assessed as viable cells at 5 uM incubated for 48 hrs by propidium iodide and annexin-V FITC staining based flow cytometry (Rvb =88.95% ). In kind it is functional. The conditions noted are these: read-out: Activity.
In experiment [10] the target is T1, Epidermal growth factor receptor. Kind of experiment: Inhibition of EGFR in human NCI-H1975 cells assessed as reduction in AKT phosphorylation at S473 residues at 0.5 to 5 uM after 48 hrs by Western blot analysis. It is filed as cell-based. Conditions: dose 0.5-5 µM. Summed up: (§1)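 Cells were treated with compound for 48 h and lysed on ice for 30 min in RIPA buffer with protease and phosphatase inhibitors. Lysates were cleared at 14000 g, 4 °C, and protein quantified by BCA. Samples were boiled in loading buffer, run on 10–12% SDS-PAGE and transferred to PVDF. Membranes were blocked 2 h, incubated in primary antibody overnight at 4 °C, then in secondary antibody 2 h at room temperature.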
(In western blotting, separated proteins are transferred to a membrane and probed.)

Experiment [11] has as its system NCI-H1975. Put plainly: Down regulation of AKT protein expression in human NCI-H1975 cells at 0.5 to 5 uM after 48 hrs by Western blot analysis. It is filed as functional, cell-based. Conditions: dose 0.5-5 µM. The procedure, abridged:
as §1

T1 sequence (P00533 whole entry): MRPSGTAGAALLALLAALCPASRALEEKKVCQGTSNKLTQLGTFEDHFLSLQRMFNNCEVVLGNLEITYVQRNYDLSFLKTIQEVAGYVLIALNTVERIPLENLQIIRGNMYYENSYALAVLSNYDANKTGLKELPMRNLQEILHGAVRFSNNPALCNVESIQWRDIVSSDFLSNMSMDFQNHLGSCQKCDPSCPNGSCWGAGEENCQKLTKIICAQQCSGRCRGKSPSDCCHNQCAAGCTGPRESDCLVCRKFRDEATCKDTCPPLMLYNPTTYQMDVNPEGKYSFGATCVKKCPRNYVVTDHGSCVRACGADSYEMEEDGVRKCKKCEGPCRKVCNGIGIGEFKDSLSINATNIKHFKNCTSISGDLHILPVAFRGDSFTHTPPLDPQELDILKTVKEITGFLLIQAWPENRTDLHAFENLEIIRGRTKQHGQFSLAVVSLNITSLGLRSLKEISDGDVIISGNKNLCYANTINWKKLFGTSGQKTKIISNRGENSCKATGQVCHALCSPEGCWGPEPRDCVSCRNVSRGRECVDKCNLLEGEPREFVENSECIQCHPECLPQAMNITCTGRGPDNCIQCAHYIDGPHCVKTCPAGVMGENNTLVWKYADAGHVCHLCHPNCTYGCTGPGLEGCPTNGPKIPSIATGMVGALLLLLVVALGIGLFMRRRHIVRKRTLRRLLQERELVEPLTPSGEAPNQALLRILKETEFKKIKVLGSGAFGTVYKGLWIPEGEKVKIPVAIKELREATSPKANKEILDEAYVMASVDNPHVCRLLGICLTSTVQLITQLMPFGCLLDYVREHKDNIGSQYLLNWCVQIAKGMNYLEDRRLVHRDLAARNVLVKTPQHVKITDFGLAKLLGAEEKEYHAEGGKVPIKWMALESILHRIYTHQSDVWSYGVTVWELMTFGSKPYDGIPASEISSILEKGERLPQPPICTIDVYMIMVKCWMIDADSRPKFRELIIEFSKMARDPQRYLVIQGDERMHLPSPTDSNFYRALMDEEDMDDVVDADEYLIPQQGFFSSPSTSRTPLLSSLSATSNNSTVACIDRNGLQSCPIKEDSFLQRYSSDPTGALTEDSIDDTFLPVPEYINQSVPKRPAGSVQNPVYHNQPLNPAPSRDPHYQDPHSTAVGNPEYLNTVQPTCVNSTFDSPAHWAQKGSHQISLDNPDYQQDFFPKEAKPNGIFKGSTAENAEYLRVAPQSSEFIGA
Chain of Epidermal growth factor receptor (Homo sapiens, UniProt P00533, L858R) (P00533 25-1210 L858R limits assumed): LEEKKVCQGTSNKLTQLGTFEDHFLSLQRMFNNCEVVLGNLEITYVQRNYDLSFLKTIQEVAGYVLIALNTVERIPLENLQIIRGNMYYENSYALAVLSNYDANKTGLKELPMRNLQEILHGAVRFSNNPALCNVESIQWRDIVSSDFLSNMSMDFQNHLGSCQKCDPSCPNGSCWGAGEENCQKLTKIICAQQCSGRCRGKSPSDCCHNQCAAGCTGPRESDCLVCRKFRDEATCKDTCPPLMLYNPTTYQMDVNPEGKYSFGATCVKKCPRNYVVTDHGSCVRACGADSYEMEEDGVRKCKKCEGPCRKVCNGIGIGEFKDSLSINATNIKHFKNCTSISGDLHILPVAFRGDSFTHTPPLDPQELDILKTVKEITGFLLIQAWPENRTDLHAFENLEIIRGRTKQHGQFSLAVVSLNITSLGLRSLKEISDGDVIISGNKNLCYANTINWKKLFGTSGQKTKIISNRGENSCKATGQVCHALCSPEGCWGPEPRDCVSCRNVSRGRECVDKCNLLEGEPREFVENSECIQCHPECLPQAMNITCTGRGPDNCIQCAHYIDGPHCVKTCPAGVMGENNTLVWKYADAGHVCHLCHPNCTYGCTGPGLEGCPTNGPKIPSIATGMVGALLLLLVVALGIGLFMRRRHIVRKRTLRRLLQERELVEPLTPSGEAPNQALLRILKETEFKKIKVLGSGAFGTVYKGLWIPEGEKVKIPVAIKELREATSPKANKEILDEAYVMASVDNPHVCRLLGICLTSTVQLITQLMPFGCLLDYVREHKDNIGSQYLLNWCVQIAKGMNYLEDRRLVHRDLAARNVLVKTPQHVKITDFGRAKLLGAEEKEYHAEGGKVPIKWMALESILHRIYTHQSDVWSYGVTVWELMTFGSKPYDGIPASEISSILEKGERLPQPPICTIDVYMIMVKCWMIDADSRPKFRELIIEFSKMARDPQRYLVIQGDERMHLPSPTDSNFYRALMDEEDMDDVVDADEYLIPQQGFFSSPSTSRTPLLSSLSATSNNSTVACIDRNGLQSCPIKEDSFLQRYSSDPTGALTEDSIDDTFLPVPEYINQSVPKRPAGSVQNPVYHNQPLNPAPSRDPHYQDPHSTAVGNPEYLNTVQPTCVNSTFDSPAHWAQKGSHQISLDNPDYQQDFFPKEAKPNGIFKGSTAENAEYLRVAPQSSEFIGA

Turning to `C=CC(=O)Nc1cc2c(Nc3ccc(F)c(Cl)c3)ncnc2cc1OCc1cn(CCCC(=O)NO)nn1`, the IC50 (commonly the point on the concentration scale where inhibition reaches its midpoint) was 1.82 µM in the experiment on NCI-H1975 [1], 0.00035 µM in experiment [2], 0.0011 µM in experiment [3] and 7.61 µM in the experiment “cells”. For the same compound, the inhibition entry in the experiment with NCI-H1975 [4] was “Dose-dependent effect”. Moreover, the results for the Activity in the experiment on NCI-H1975 [5], with NCI-H1975 [6] and in the experiment on NCI-H1975 [8] were 13.07%, 14.3% and 35.22%, respectively. Besides, the viability at 2.5 µM in the experiment with NCI-H1975 [7] amounted to 54%. The viability at 5 µM in the experiment with NCI-H1975 [9] turned out to be 46.1%. The inhibition result in experiment [10] is “Active”. Besides, the outcome in the experiment with NCI-H1975 [11] was Active.
